Tests used:
[1] = tested on: HeLa; assay: Disruption of mitochondrial membrane potential in human HeLa cells assessed as intact mitochondrial membrane at 10 uM after 12 hrs by JC1 staining based flow cytometry (reference value: 99.2%); type: functional
[2] = tested on: HeLa; assay: Disruption of mitochondrial membrane potential in human HeLa cells assessed as collapse of the mitochondrial membrane potential at 10 uM after 12 hrs by JC1 staining based flow cytometry (reference value: 0.768%); type: functional
[3] = tested on: HeLa; assay: Antiproliferative activity against human HeLa cells after 48 hrs by MTT assay; type: functional, cell-based
[4] = tested on: MCF7; assay: Antiproliferative activity against human MCF7 cells after 48 hrs by MTT assay; type: functional, cell-based; conditions: MCF7, 48 h
[5] = tested on: HEK-293T; assay: Cytotoxicity against human 293T cells after 48 hrs by MTT assay; type: cell-based
[6] = tested on: B16-F10; assay: Antiproliferative activity against mouse B16F10 cells after 48 hrs by MTT assay; type: functional, cell-based; conditions: B16-F10, 48 h
Method in brief: (§1)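 Cells kept in DMEM with 10% FBS, penicillin/streptomycin, 37 °C, 5% CO₂. Seeded at 5 × 10⁴ cells/well and allowed to adhere 12 h. Exposed to 0, 0.1, 1, 10 and 100 μM (final) for 48 h. Viability read by MTT reduction at OD 570 nm with 630 nm reference. IC50 reported as mean ± SD of three independent experiments.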

[7] = species on record: Homo sapiens; assay: Selectivity index, ratio of IC50 for COX1 (unknown origin) to ratio of IC50 for COX2 (unknown origin)
Method in brief: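 Enzyme ELISA kit: COX-1 or COX-2 preincubated with compound at 0, 1, 10 or 100 μM for 10 min at 37 °C in 0.1 M Tris-HCl pH 8.0, 5 mM EDTA, 2 mM phenol, 1 μM heme. Started with 100 μM arachidonic acid for 2 min at 37 °C, stopped with 1 M HCl. PGH₂ reduced by stannous chloride; PGF2α read by enzyme immunoassay at 450 nm. Index taken as the ratio of the COX IC50 values.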

[8] = tested on: A549; assay: Antiproliferative activity against human A549 cells after 48 hrs by MTT assay; type: functional, cell-based; conditions: A549, 48 h; method in brief: as §1
[9] = target: T1, Prostaglandin G/H synthase 2 (Homo sapiens, UniProt P35354); assay: Inhibition of COX2 (unknown origin) using arachidonic acid as substrate pretreated for 10 mins followed by substrate addition and measured after 2 mins by ELISA
T1 sequence (P35354 whole entry): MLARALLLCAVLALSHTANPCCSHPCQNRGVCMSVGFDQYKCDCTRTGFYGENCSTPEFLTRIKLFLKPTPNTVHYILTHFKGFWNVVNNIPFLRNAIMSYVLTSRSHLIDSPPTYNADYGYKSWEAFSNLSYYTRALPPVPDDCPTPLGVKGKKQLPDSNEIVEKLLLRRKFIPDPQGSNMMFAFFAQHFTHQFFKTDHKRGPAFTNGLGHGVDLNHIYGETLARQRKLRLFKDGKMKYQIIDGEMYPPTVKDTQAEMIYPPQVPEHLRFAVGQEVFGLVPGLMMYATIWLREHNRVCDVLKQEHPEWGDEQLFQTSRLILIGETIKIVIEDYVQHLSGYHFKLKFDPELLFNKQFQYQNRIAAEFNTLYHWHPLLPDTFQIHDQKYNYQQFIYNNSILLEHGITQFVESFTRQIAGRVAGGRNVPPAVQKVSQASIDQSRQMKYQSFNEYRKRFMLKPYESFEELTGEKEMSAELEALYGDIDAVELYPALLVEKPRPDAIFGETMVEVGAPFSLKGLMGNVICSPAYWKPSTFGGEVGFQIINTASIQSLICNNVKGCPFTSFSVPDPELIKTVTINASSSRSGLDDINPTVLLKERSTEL

[10] = target: Prostaglandin G/H synthase 1 (Homo sapiens, UniProt P23219); assay: Inhibition of COX1 (unknown origin) using arachidonic acid as substrate pretreated for 10 mins followed by substrate addition and measured after 2 mins by ELISA; type: ADME
Sequence of Prostaglandin G/H synthase 1 (P23219 whole entry): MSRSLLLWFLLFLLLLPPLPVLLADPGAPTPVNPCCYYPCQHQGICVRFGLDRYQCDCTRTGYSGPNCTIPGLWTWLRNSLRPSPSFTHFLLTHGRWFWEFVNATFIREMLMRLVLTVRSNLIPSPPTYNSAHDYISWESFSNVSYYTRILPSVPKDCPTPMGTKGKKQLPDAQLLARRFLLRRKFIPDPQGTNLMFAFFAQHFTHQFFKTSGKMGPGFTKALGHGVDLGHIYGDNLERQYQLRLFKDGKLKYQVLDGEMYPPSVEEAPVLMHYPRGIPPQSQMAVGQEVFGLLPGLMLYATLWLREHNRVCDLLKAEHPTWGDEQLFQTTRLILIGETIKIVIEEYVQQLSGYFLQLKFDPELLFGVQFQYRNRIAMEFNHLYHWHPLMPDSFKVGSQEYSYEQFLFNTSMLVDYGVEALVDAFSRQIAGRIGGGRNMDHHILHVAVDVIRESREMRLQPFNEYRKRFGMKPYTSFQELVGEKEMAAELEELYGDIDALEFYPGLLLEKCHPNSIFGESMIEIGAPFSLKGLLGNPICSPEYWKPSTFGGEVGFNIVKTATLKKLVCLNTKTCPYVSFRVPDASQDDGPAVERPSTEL

SMILES	Activity [1] [%]	Activity [2] [%]	IC50 [3] [µM]	IC50 [4] [µM]	IC50 [5] [µM]	IC50 [6] [µM]	Ratio IC50 [7]	IC50 [8] [µM]	IC50 [9] [µM]	IC50 [10] [µM]
N#CC(C#N)=NNc1cccc(Cl)c1 [CARBONYL CYANIDE M-CHLOROPHENYLHYDRAZONE]	59.5	40.5								
Cc1ccc(-c2cc(COC(=O)COc3cc(O)c4c(=O)cc(-c5ccccc5)oc4c3)nn2-c2ccccc2)cc1			4.78	5.43	315	2.59	48.4	4.49	0.93	45
O=C(COc1cc(O)c2c(=O)cc(-c3ccccc3)oc2c1)OCc1cc(-c2ccc(Br)cc2)n(-c2ccccc2)n1			6.67	8.48	316	> 100	20.4	3.58	2.12	43.2
O=C(COc1cc(O)c2c(=O)cc(-c3ccccc3)oc2c1)OCc1cc(-c2ccc(C(F)(F)F)cc2)n(-c2ccccc2)n1			6.61	11	162	9.85	7.61	8.02	4.33	32.9
O=C(COc1cc(O)c2c(=O)cc(-c3ccccc3)oc2c1)OCc1cc(-c2cccc(F)c2)n(-c2ccccc2)n1			2.81	9.02	197	10.8	12.2	40.2	3.53	43.2
O=C(COc1cc(O)c2c(=O)cc(-c3ccccc3)oc2c1)OCc1cc(-c2cccc(Cl)c2)n(-c2ccc(Cl)cc2)n1			> 100	3.94	272	5.73	87.3	4.34	0.422	36.8
